The source of these data is ChEMBL document CHEMBL1121366, “Synthesis and immunological activity of 5,6,6a,8,9,11a-hexahydronaphth[1',2':4,5]imidazo[2,1-b]thiazoles and 5,6,6a,9,10,11a-hexahydroanaphth[2',1':4,5]imidazo[2,1-b]thiazoles” (J Med Chem, 1980).

For series [1], the system named is Mus musculus. The series is described as follows: Effect on humoral immune response in mice against sheep red blood cells by the plaque-forming cell (PFC/10e6 spleen cells) method in experiment 3 at dose 3 mg/kg. It counts as functional. The method in brief:
(§1)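 Male ICR mice, 8-10 weeks old, groups of four, were immunized iv with 1 × 10^8 SRBC in PBS. After 24 h they received a single sc inguinal dose in saline, or as a suspension in saline with 1% Me2SO. Splenic hemolytic plaque-forming cells were counted 4 days later by Cunningham's method. Values are the mean of four ± SE, with a paired t test against the control.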

Series [2] concerns Mus musculus. The series is described as follows: Tested for increase in foot-pad thickness (mm) by its effect on cellular immune response in mice against sheep red blood cells by DHR method in experiment 12 at dose 12 mg/kg. It counts as functional. The method in brief: (§2)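 Delayed-type hypersensitivity was run in male CDF1 (Balb/c × DBA/2Cr) mice, 8-10 weeks old, groups of four. Mice were sensitized with 1 × 10^8 SRBC in PBS into one hind footpad, with sc inguinal dosing in saline or in 1% Me2SO-saline. Four days later the opposite footpad was challenged with 1 × 10^8 SRBC. The read-out was the gauge-measured increase in thickness from just before to 24 h after challenge, as mean ± SE (n = 4).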

Series [3] has as its system Mus musculus. The series is described as follows: Tested for increase in foot-pad thickness (mm) by its effect on cellular immune response in mice against sheep red blood cells by the DHR method in experiment 12 at dose 3 mg/kg. It counts as functional. The method in brief: as §2
For series [4], the system named is Mus musculus. Description: Effect on humoral immune response in mice against sheep red blood cells by the plaque-forming cell (PFC/10e6 spleen cells) method in experiment 3 at dose 12 mg/kg. The series is classed as functional. The method in brief: as §1
Series [5] concerns Mus musculus. The series is described as follows: Effect on humoral immune response in mice against sheep red blood cells by the plaque-forming cell (PFC/10e6 spleen cells) method in experiment 5 at dose 12 mg/kg. It counts as functional. The method in brief: (§3)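 Male CDF1 (Balb/c × DBA/2Cr) mice, 8-10 weeks old, groups of four, were immunized iv with 1 × 10^8 SRBC in PBS. After 24 h they received a single sc inguinal dose in saline, or as a suspension in saline with 1% Me2SO. Spleens were taken 4 days later and hemolytic plaque-forming cells counted by Cunningham's method. Values are the mean of four mice ± SE, with a paired Student's t test against the control.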

The test system of series [6] is Mus musculus. Description: Tested for increase in foot-pad thickness (mm) by its effect on cellular immune response in mice against sheep red blood cells by the DHR method in experiment 14 at dose 3 mg/kg. It counts as functional. The method in brief: as §2
In series [7] the test system is Mus musculus. The series is described as follows: Tested for increase in foot-pad thickness (mm) by its effect on cellular immune response in mice against sheep red blood cells by DHR method in experiment 14 at dose 12 mg/kg. The series is classed as functional. The method in brief:
as §2

For series [8], the system named is Mus musculus. The series is described as follows: Effect on humoral immune response in mice against sheep red blood cells by the plaque-forming cell (PFC/10e6 spleen cells) method in experiment 5 at dose 3 mg/kg. The series is classed as functional. The method in brief:
as §3

Series [9] relates to Mus musculus. The series is described as follows: Effect on humoral immune response in mice against sheep red blood cells by the plaque-forming cell (PFC/10e 6 spleen cells) method in experiment 1 at dose 3 mg/kg. The series is classed as functional. Summed up:
as §3

Series [10] has as its system Mus musculus. The series is described as follows: Effect on humoral immune response in mice against sheep red blood cells by the plaque-forming cell (PFC/10e 6 spleen cells) method in experiment 1 at dose 12 mg/kg. It counts as functional. Summed up: as §3
Series [11] has as its system Mus musculus. The series is described as follows: (§4) Acute lethal dose was determined in mice upon subcutaneous administration. It counts as ADME, organism-based. The note with it: in vivo, sc. The method in brief: (§5)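 Male mice, 8–10 weeks old, CDF1 (Balb/c × DBA/2Cr). Groups of six dosed once, either iv or sc. Three to five dose levels were chosen from 400, 300, 150, 80, 40, 20 and 10 mg/kg. LD50 was calculated by the Litchfield–Wilcoxon method. Vehicle was saline or saline with 1% Me2SO, depending on compound.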

For series [12], the system named is Mus musculus. Description: (§6) Acute lethal dose was determined in mice upon intravenous administration. The series is classed as ADME, organism-based. Particulars: in vivo. Summed up:
as §5

For series [13], the system named is Mus musculus. The series is described as follows: Tested for increase in foot-pad thickness (mm) by its effect on cellular immune response in mice against sheep red blood cells by DHR method in experiment 10 at dose 12 mg/kg. It counts as functional. The method in brief: (§7)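 Male ICR mice, 8-10 weeks old, groups of four, were sensitized with 1 × 10^8 SRBC in PBS into one hind footpad and dosed sc in the inguinal region, in saline or in saline with 1% Me2SO. Four days later the other footpad was challenged with 1 × 10^8 SRBC. Foot thickness was gauged just before and 24 h after challenge, and the increase was reported as mean of four ± SE.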

In series [14] the test system is Mus musculus. Description: Tested for increase in foot-pad thickness (mm) by its effect on cellular immune response in mice against sheep red blood cells by the DHR method in experiment 10 at dose 3 mg/kg. The series is classed as functional. Summed up:
as §7

Series [15] deals with Mus musculus. The series is described as follows: Effect on humoral immune response in mice against sheep red blood cells by the plaque-forming cell (PFC/10e6 spleen cells) method in experiment 7 at dose 3 mg/kg. The series is classed as functional. The method in brief: (§8)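 Male mice, 8–10 weeks old, CDF1 (Balb/c × DBA/2Cr) in experiment 7. Groups of four were immunized iv with 1 × 10^8 SRBC in PBS. After 24 h, compound was given sc in the inguinal region in saline or saline/1% Me2SO. Four days later, splenic hemolytic plaque-forming cells were counted by the Cunningham method and expressed per 10^6 spleen cells. Values are the mean of four mice ± SE.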

The test system of series [16] is Mus musculus. Description: Tested for increase in foot-pad thickness (mm) by its effect on cellular immune response in mice against sheep red blood cells by DHR method in experiment 16 at dose 12 mg/kg. It counts as functional. Summed up: (§9)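 Male mice, 8–10 weeks old, ICR strain. Groups of four were sensitized with 1 × 10^8 SRBC in PBS into one hind footpad, with compound given sc in the inguinal region in saline or saline/1% Me2SO. Four days later, 1 × 10^8 SRBC were injected into the other hind footpad. Foot thickness was measured with a dial gauge just before and 24 h after this challenge, and the increase was taken as the difference. Values are the mean of four mice ± SE.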

Series [17] relates to Mus musculus. The series is described as follows: Tested for increase in foot-pad thickness (mm) by its effect on cellular immune response in mice against sheep red blood cells by the DHR method in experiment 16 at dose 3 mg/kg. It counts as functional. Summed up: as §9
Series [18] relates to Mus musculus. The series is described as follows: Effect on humoral immune response in mice against sheep red blood cells by the plaque-forming cell (PFC/10e6 spleen cells) method in experiment 7 at dose 12 mg/kg. It counts as functional. Summed up:
as §8

The subject of series [19] is Mus musculus. The series is described as follows: Effect on humoral immune response in mice against sheep red blood cells by the plaque-forming cell (PFC/10e6 spleen cells) method in experiment 6 at dose 12 mg/kg. It counts as functional. The method in brief: as §3
For series [20], the system named is Mus musculus. The series is described as follows: Effect on humoral immune response in mice against sheep red blood cells by the plaque-forming cell (PFC/10e6 spleen cells) method in experiment 4 at dose 12 mg/kg. The series is classed as functional. The method in brief:
as §3

Series [21] can be described thus: as §4. The series is classed as ADME, organism-based. Particulars: mouse, in vivo, sc. The method in brief:
as §5

Series [22] in a line: as §6. The series is classed as ADME, organism-based. The note with it: mouse, in vivo. Summed up: as §5
Series [23] deals with Mus musculus. Description: Effect on humoral immune response in mice against sheep red blood cells by the plaque-forming cell (PFC/10e6 spleen cells) method in experiment 4 at dose 3 mg/kg. It counts as functional. The method in brief: as §3
The test system of series [24] is Mus musculus. Description: Tested increase in foot-pad thickness (mm) by its effect on cellular immune response in mice against sheep red blood cells by the DHR method in experiment 16 at dose 3 mg/kg. It counts as functional. Summed up: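 Male ICR mice, 8–10 weeks old, groups of four. Sensitized with SRBC (1 × 10^8) in PBS injected into one hind footpad; compound given sc in the inguinal region in saline or in saline with 1% Me2SO. Four days later the other hind footpad was challenged with SRBC (1 × 10^8). Dial gauge read just before and 24 h after challenge. Value is the mean increase ± SE.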

The subject of series [25] is Mus musculus. The series is described as follows: Effect on humoral immune response in mice against sheep red blood cells by the plaque-forming cell (PFC/10e6 spleen cells) method in experiment 8 at dose 12 mg/kg. The series is classed as functional. The method in brief: as §3
Series [26] relates to Mus musculus. Description: Effect on humoral immune response in mice against sheep red blood cells by the plaque-forming cell (PFC/10e6 spleen cells) method in experiment 6 at dose 3 mg/kg. The series is classed as functional. The method in brief:
as §3

The subject of series [27] is Mus musculus. Description: Effect on humoral immune response in mice against sheep red blood cells by the plaque-forming cell (PFC/10e6 spleen cells) method in experiment 8 at dose 3 mg/kg. It counts as functional. The method in brief:
as §3

On to `Fc1ccc2c(c1)CCC1C2N=C2SCCN21` (trans isomer), for which the PFC with Mus musculus [1] is 1970; in the series on Mus musculus [4], 1620. Besides, the Increase in footpad thickness with Mus musculus [2] and in the series with Mus musculus [3] was 0.44 mm in each case.

For `Clc1ccc2c(c1)CCC1C2N=C2SCCN21` (trans isomer), the PFC in the series on Mus musculus [5] turned out to be 790; with Mus musculus [8], 1530. For the same compound, the results for the Increase in footpad thickness with Mus musculus [6] and with Mus musculus [7] were 0.5 mm and 0.46 mm, respectively.

On to `c1ccc2c(c1)CCC1C2N=C2SCCN21` (trans isomer), for which the PFC was found to be 1100 in the series with Mus musculus [9] and 1500 in the series on Mus musculus [10]. Further, the LD50 in the series on Mus musculus [11] was 320 mg/kg; in the series with Mus musculus [12] it was 67 mg/kg. Besides, the Increase in footpad thickness with Mus musculus [13] amounted to 0.42 mm; in the series with Mus musculus [14], 0.57 mm.

With `Brc1ccc2c(c1)C1N=C3SCCN3C1CC2` (trans isomer), the PFC in the series with Mus musculus [15] came out at 740; in the series on Mus musculus [18], 920. Moreover, the results for the Increase in footpad thickness in the series on Mus musculus [16] and in the series with Mus musculus [17] were 0.31 mm and 0.35 mm, respectively.

Regarding `Fc1ccc2c(c1)CCC1N=C3SCCN3C21` (trans isomer), the values for the PFC with Mus musculus [1] and with Mus musculus [4] were 2550 and 2070, respectively. For the same compound, the Increase in footpad thickness in the series on Mus musculus [2] and in the series on Mus musculus [3] was 0.42 mm throughout.

For the compound `Clc1ccc2c(c1)CCC1N=C3SCCN3C21` (trans isomer), the PFC is 820 in the series with Mus musculus [5] and 1060 in the series on Mus musculus [8]. Further, the Increase in footpad thickness in the series on Mus musculus [6] came to 0.39 mm; in the series with Mus musculus [7] it was 0.36 mm.

`c1ccc([C@H]2CN3CCSC3=N2)cc1` [LEVAMISOLE]: the PFC in the series with Mus musculus [1] is recorded as 2820; with Mus musculus [19] it was 1330; in the series with Mus musculus [15], 1390; in the series with Mus musculus [20] it was 1800; with Mus musculus [23] it was 1380; in the series with Mus musculus [5], 1670. The PFC with Mus musculus [25] is listed as 1200; with Mus musculus [26], 1850; in the series with Mus musculus [4] it was 1870; in the series on Mus musculus [27], 570; in the series with Mus musculus [8], 1330; in the series on Mus musculus [18], 970. The median lethal dose (LD50) amounted to 136 mg/kg in [21] and 15 mg/kg in series [22]. The Increase in footpad thickness in the series on Mus musculus [24] turned out to be 0.34 mm.

A word on the LD50: it is the dose at which mortality reaches 50%. A lower LD50 goes with a more toxic substance.
